Measured values from ChEMBL document CHEMBL1140143, “Combining ligand-based pharmacophore modeling, quantitative structure-activity relationship analysis and in silico screening for the discovery of new potent hormone sensitive lipase inhibitors” (J Med Chem, 2008).

Experiments:
Hormone-sensitive lipase = molecular target: T1, Hormone-sensitive lipase (Rattus norvegicus, UniProt P15304); assay: Inhibition of HSL in Wistar rat isolated fat cells by spectrophotometric assay
T1 sequence (P15304 whole entry): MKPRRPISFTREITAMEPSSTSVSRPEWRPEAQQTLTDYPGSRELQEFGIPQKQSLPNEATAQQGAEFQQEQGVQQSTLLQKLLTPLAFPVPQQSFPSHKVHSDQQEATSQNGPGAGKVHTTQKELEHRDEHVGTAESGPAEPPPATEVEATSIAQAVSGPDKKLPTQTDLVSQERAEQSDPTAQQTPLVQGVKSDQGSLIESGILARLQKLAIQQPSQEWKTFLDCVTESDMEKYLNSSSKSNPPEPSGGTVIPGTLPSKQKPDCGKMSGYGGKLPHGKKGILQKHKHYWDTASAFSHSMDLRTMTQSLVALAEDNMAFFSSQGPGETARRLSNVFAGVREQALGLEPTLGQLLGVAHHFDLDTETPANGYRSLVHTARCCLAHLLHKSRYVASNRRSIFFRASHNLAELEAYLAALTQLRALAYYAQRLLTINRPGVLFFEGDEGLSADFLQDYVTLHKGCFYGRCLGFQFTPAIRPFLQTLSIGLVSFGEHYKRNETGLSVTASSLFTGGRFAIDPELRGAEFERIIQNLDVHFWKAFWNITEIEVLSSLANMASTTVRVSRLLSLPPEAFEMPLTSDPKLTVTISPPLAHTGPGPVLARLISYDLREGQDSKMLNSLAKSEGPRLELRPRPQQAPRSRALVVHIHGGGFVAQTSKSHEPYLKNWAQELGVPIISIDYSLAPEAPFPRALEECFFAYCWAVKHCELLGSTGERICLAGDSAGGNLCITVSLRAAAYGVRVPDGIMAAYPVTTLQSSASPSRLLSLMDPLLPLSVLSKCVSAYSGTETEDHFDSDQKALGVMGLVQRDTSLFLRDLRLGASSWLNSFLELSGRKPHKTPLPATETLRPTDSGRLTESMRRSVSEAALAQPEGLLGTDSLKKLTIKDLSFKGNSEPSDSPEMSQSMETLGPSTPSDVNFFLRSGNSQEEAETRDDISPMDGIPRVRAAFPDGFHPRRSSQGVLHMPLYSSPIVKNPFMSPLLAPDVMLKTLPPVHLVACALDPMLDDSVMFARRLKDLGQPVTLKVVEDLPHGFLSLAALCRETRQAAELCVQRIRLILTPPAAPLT

[1] = molecular target: T2, Hormone-sensitive lipase (Rattus norvegicus) (UniProt P15304); assay: Inhibition of HSL in Wistar rat isolated fat cells at 1 uM by spectrophotometric assay
T2 sequence (whole entry): T1 sequence (P15304 whole entry)
Procedure, shortened: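 HSL extract from male Wistar rat epididymal fat cells (collagenase-isolated, homogenized in Tris-HCl pH 7.0/sucrose, ether-extracted supernatant). Enzyme preincubated with compound 30 min at 37 °C, then p-nitrophenyl butyrate added at 10 µM in phosphate buffer pH 7.25 with dithioerythritol; DMSO ≤1.0%. A400 read at 1, 3, 6 min at 37 °C; residual activity versus no-compound control; mean of ≥3 measurements.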

| Compound | IC50 (Hormone-sensitive lipase) [nM] | inhibition [1] [%] |
| --- | --- | --- |
| COC(=O)c1cc(Oc2ccc(Cl)cc2Cl)ccc1[N+](=O)[O-] [BIFENOX] | 430 | 60 |
| O=C(O)/C(=N\OCc1ccccc1)c1ccccc1 |  | 21 |
| Cc1ccc(-c2nc(SCc3ccccc3)nc(O)c2CCO)cc1 |  | 45 |

Next, values leading:

| IC50 (Hormone-sensitive lipase) [nM] | inhibition [1] [%] | Compound |
| --- | --- | --- |
| 510 | 67 | COc1cccc(CSC(C(=O)O)c2ccccc2)c1 (stereo not drawn) |
| 210 | 64 | CCCCOc1ccc(Oc2ccc(C(F)(F)F)cc2[N+](=O)[O-])cc1 |
